{"source": "ChEMBL document CHEMBL1146087", "about": "“1,4-Benzodiazepines as inhibitors of respiratory syncytial virus” (J Med Chem, 2006)", "key": {"[1]": {"assay": "Tmax in Sprague-Dawley rat at 25 mg/kg, po", "assay_type": "ADME, organism-based", "set-up": "dose 25 mg/kg, route oral", "conditions": "in vivo"}, "[2]": {"assay": "Apparent oral clearance in Sprague-Dawley rat at 2 mg/kg, po", "assay_type": "ADME, organism-based", "set-up": "dose 2 mg/kg, route oral", "conditions": "in vivo"}, "[3]": {"system": "Respiratory syncytial virus", "assay": "Antiviral activity against RSV RSS in Hep2 cells by plaque assay", "assay_type": "functional, organism-based", "conditions": "human respiratory syncytial virus, HEp-2"}, "[4]": {"system": "Respiratory syncytial virus", "assay": "Antiviral activity against RSV RSS in Hep2 cells by whole cell XTT assay", "assay_type": "functional, organism-based", "conditions": "human respiratory syncytial virus, HEp-2", "summary_of_the_method": "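Primary whole-cell assay with XTT read-out of infected cells. Parallel cultures without virus were run to measure compound cytotoxicity. IC50 values were derived.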"}, "HEp-2": {"system": "HEp-2", "assay": "Cytotoxicity against Hep2 cell at 50 uM", "assay_type": "functional, cell-based", "conditions": "Homo sapiens", "summary_of_the_method": "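Run alongside the whole-cell antiviral XTT assay, without virus, to measure compound toxicity to the cells. The read-out is XTT.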"}, "[5]": {"assay": "Oral bioavailability in Sprague-Dawley rat at 2 mg/kg, po", "assay_type": "ADME, organism-based", "conditions": "in vivo"}, "[6]": {"system": "Respiratory syncytial virus", "assay": "Antiviral activity against RSV Long in Hep2 cells by ELISA", "assay_type": "functional, organism-based", "conditions": "human respiratory syncytial virus, HEp-2"}, "[7]": {"assay": "Cmax in Sprague-Dawley rat at 25 mg/kg, po", "assay_type": "ADME, organism-based", "set-up": "dose 25 mg/kg, route oral", "conditions": "in vivo"}, "[8]": {"system": "Respiratory syncytial virus", "assay": "Antiviral activity against RSV B in Hep2 cells by plaque assay", "assay_type": "functional, organism-based", "conditions": "human respiratory syncytial virus, HEp-2"}, "[9]": {"assay": "Tmax in Sprague-Dawley rat at 2 mg/kg, po", "assay_type": "ADME, organism-based", "set-up": "dose 2 mg/kg, route oral", "conditions": "in vivo"}, "[10]": {"assay": "Tmax in Sprague-Dawley rat at 2 mg/kg, iv", "assay_type": "ADME, organism-based", "set-up": "dose 2 mg/kg, route intravenous", "conditions": "in vivo"}, "[11]": {"assay": "Half life in Sprague-Dawley rat at 25 mg/kg, po", "assay_type": "ADME, organism-based", "set-up": "dose 25 mg/kg, route oral", "conditions": "in vivo"}, "[12]": {"assay": "Clearance in Sprague-Dawley rat at 2 mg/kg, iv", "assay_type": "ADME, organism-based", "set-up": "dose 2 mg/kg, route intravenous", "conditions": "in vivo"}, "[13]": {"assay": "Half life in Sprague-Dawley rat at 2 mg/kg, po", "assay_type": "ADME, organism-based", "set-up": "dose 2 mg/kg, route oral", "conditions": "in vivo"}, "[14]": {"assay": "Cmax in Sprague-Dawley rat at 2 mg/kg, po", "assay_type": "ADME, organism-based", "set-up": "dose 2 mg/kg, route oral", "conditions": "in vivo"}, "Rattus norvegicus [15]": {"system": "Rattus norvegicus", "assay": "Volume of distribution in Sprague-Dawley rat at 25 mg/kg, po", "assay_type": "ADME, organism-based", "set-up": "dose 25 mg/kg, route oral", "conditions": "in vivo"}, "Rattus norvegicus [16]": {"system": "Rattus norvegicus", "assay": "Volume of distribution in Sprague-Dawley rat at 2 mg/kg, po", "assay_type": "ADME, organism-based", "set-up": "dose 2 mg/kg, route oral", "conditions": "in vivo"}, "[17]": {"assay": "Cmax in Sprague-Dawley rat at 2 mg/kg, iv", "assay_type": "ADME, organism-based", "set-up": "dose 2 mg/kg, route intravenous", "conditions": "in vivo"}, "[18]": {"system": "Respiratory syncytial virus", "assay": "Antiviral activity against RSV B in Hep2 cells by ELISA", "assay_type": "functional, organism-based", "conditions": "human respiratory syncytial virus, HEp-2"}, "[19]": {"assay": "Half life in Sprague-Dawley rat at 2 mg/kg, iv", "assay_type": "ADME, organism-based", "set-up": "dose 2 mg/kg, route intravenous", "conditions": "in vivo"}, "[20]": {"assay": "Apparent oral clearance in Sprague-Dawley rat at 25 mg/kg, po", "assay_type": "ADME, organism-based", "set-up": "dose 25 mg/kg, route oral", "conditions": "in vivo"}, "[21]": {"assay": "Volume of distribution in Sprague-Dawley rat at 2 mg/kg, iv", "assay_type": "ADME, organism-based", "set-up": "dose 2 mg/kg, route intravenous", "conditions": "in vivo, read-out: Vdss"}, "[22]": {"system": "Respiratory syncytial virus", "assay": "Antiviral activity against RSV RSS in Hep2 cells by ELISA", "assay_type": "functional, organism-based", "conditions": "human respiratory syncytial virus, HEp-2"}, "[23]": {"system": "Respiratory syncytial virus", "assay": "Antiviral activity against RSV Long in Hep2 cells by plaque assay", "assay_type": "functional, organism-based", "conditions": "human respiratory syncytial virus, HEp-2"}}}
{"molecule": "CC(=O)NC1N=C(c2ccccc2)c2ccccc2NC1=O", "note": "(centres undefined)", "values": [{"measurement": "Tmax", "setting": "[1]", "result": 1.5, "unit": "h"}, {"measurement": "CL/F", "setting": "[2]", "result": 4.9, "unit": "mL/min/kg"}, {"measurement": "IC50", "setting": "[3]", "result": 7.1, "unit": "µM"}, {"measurement": "IC50", "setting": "[4]", "result": 8.6, "unit": "µM"}, {"measurement": "Activity", "setting": "HEp-2", "result": "Not toxic"}, {"measurement": "bioavailability", "setting": "[5]", "result": 77, "unit": "%"}, {"measurement": "IC50", "setting": "[6]", "result": 17.6, "unit": "µM"}, {"measurement": "Cmax", "setting": "[7]", "result": 7930, "unit": "ng/mL"}, {"measurement": "IC50", "setting": "[8]", "result": 3.6, "unit": "µM"}, {"measurement": "Tmax", "setting": "[9]", "result": 2.6, "unit": "h"}, {"measurement": "Tmax", "setting": "[10]", "result": 4.8, "unit": "min"}, {"measurement": "half-life", "setting": "[11]", "result": 4.4, "unit": "h"}, {"measurement": "clearance", "setting": "[12]", "result": 5.3, "unit": "mL/min/kg"}, {"measurement": "half-life", "setting": "[13]", "result": 5.9, "unit": "h"}, {"measurement": "Cmax", "setting": "[14]", "result": 616, "unit": "ng/mL"}, {"measurement": "Vdss", "setting": "Rattus norvegicus [15]", "result": 2.7, "unit": "L/kg"}, {"measurement": "Vdss", "setting": "Rattus norvegicus [16]", "result": 4.2, "unit": "L/kg"}, {"measurement": "Cmax", "setting": "[17]", "result": 2400, "unit": "ng/mL"}, {"measurement": "IC50", "setting": "[18]", "result": 17.8, "unit": "µM"}, {"measurement": "half-life", "setting": "[19]", "result": 5, "unit": "h"}, {"measurement": "CL/F", "setting": "[20]", "result": 7.3, "unit": "mL/min/kg"}, {"measurement": "Vd", "setting": "[21]", "result": 2.2, "unit": "L/kg"}, {"measurement": "IC50", "setting": "[22]", "result": 9.3, "unit": "µM"}, {"measurement": "IC50", "setting": "[23]", "result": 7.2, "unit": "µM"}]}
